Assay results taken from PubChem BioAssay AID809 (SRMLSC, 2007).
Activity calls are given as the source filed them.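 Rule for the calls: active = EC50 for reversing nicotinamide-shortened yeast lifespan at or below a set limit; inactive = EC50 above that limit.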

Tested on: S. cerevisiae DeaD BB579, nicotinamide rescue growth, OD615 48 h
Experiment: BB579 yeast growth restoration under nicotinamide – S. cerevisiae, yeast lifespan extension project, dose response (AID 809)
Outline: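 Assay system: Saccharomyces cerevisiae DeaD strain BB579, log-phase cells; Medium: CSMM-D glucose restrictive medium; Dosing: compounds from 0.078 to 10 µM final, 0.5% DMSO; Times: 4 h pre-incubation, 48 h exposure at 30 °C; Technique: optical density at 615 nm (absorbance); Evaluation: culture saturation density reflecting mother-cell replicative lifespan.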

Row | SMILES | EC50
1 | O=C(CSc1nc2ccccc2o1)c1cc2ccccc2oc1=O | > 10 µM (inactive)
2 | O=C1Nc2ccccc2C12OCC1(CO2)COC2(OC1)C(=O)Nc1ccccc12 (stereo not given) | > 10 µM (inactive)
3 | O=C(CCN1CCCCCC1)Nc1ccc(F)cc1 | > 10 µM (inactive)
4 | CCCCCn1c(=O)c(C(=O)NCc2ccccn2)c(O)c2ccccc21 | > 10 µM (inactive)
5 | COc1ccc(-c2cc(C(F)(F)F)nc(S(C)(=O)=O)n2)cc1OC | 8.76 µM
6 | CCOC(=O)CN1C(=O)N[C@H](c2ccc(Br)cc2)C(C(C)=O)=C1C | > 10 µM (inactive)
7 | CCOc1ccc2nc(NCCNC(=O)Nc3ccccc3)c(C#N)cc2c1 | > 10 µM (inactive)
8 | O=Cc1ccccc1OS(=O)(=O)c1ccccc1 | 9.56 µM
9 | Cc1ccc(/C(O)=C2\C(=O)C(=O)N(c3cc(C)on3)C2c2cccc(Cl)c2)cc1 (stereo not given) | 9.72 µM
10 | CC1(C)Cc2ccccc2-c2nnc(SCC(=O)Nc3ccc4c(c3)OCO4)n21 | > 10 µM (inactive)
11 | Cc1ccc(/C=C2/C(=O)NC(=O)N(CCc3ccc(F)cc3)C2=O)o1 | > 10 µM (inactive)
12 | O=C(COc1ccc2ccccc2c1)Nc1cccc(C(=O)Nc2ccccc2C(=O)O)c1 | 8.35 µM
13 | Cn1nnnc1SCCNCC#Cc1ccccc1 | > 10 µM (inactive)
14 | CC(C)C(C(=O)O)N1C(=O)/C(=C/c2cccn2C)SC1=S (stereo not given) | 8.05 µM
15 | COc1cc(C(C[N+](=O)[O-])c2c(-c3ccccc3)cc3ccccn23)cc(OC)c1OC (stereo not given) | > 10 µM (inactive)
16 | CC(=O)c1c(O)cc2n(c1=O)-c1ccc(Cl)cc1C2(C)C | 7.34 µM
17 | Cc1ccc(/C=C/C(=O)C2C(=O)c3ccccc3C2=O)cc1 | 8.56 µM
18 | CC(C)OCCCNS(=O)(=O)c1ccc2ccccc2c1 | > 10 µM (inactive)
19 | CN(C)/C=C(/C(=O)c1ccc(Cl)cc1Cl)S(=O)(=O)c1ccccc1 | 5.3 µM
20 | O=C1C(Cl)=C(Nc2ccccc2O)C(=O)N1CCc1ccccc1 | > 10 µM (inactive)
21 | O=C(NC(=S)NNC(=O)c1ccc(Cl)cc1Cl)c1cccnc1 | 9.35 µM
22 | O=C(Oc1cc(=O)n2ccccc2n1)c1ccccc1 | 7.19 µM
23 | O=C1c2ccccc2C(Nc2ccc3c(c2)OCCO3)N1c1ccccn1 (stereo not given) | > 10 µM (inactive)
24 | CCc1nc(SCC(=O)c2ccc3c(c2)OCCO3)c2ccccc2n1 | > 10 µM (inactive)
25 | Cc1cc(C)nc(SCc2cc(=O)c(OC(=O)c3ccc(Br)o3)co2)n1 | 3.26 µM
26 | Nn1c(-c2ccccn2)nnc1-c1ccccn1 | > 10 µM (inactive)
27 | O=C(c1ccccc1)c1nc2ccccc2[nH]c1=O | > 10 µM (inactive)

Row | SMILES | EC50
28 | O=c1c2[nH]c3ccccc3c2ncn1Cc1ccco1 | > 10 µM (inactive)
29 | COC(=O)c1sc2ncn(-n3c(C)ccc3C)c(=O)c2c1C | > 10 µM (inactive)
30 | Cc1ccc(N(C(=O)CS(=O)CC(=O)Nc2ccc(F)cc2)C(C(=O)NC2CCCCC2)c2ccco2)cc1 (stereo not given) | > 10 µM (inactive)
31 | Cc1ccnc(-n2c(C)cc(/C=C3\C(=O)NC(=S)N(C)C3=O)c2C)c1 | > 10 µM (inactive)
32 | CCCNC(=O)CCC(NS(=O)(=O)c1ccc(C)cc1)C(=O)NCCC (stereo not given) | > 10 µM (inactive)
33 | O=[N+]([O-])c1cc2oc3c(c2c(C=NCc2ccncc2)c1O)CCCC3 | 1.2 µM
34 | ClC(Cl)(c1nnnn1-c1ccccc1)c1nnnn1-c1ccccc1 | > 10 µM (inactive)
35 | O=C(Oc1ccc([N+](=O)[O-])cc1)c1ccc2ccccc2n1 | > 10 µM (inactive)
36 | Cc1ccc(NC(=O)C2C(=O)N(C)c3ccccc32)cc1 (stereo not given) | > 10 µM (inactive)
37 | CCOc1cc(/C=C\[N+](=O)[O-])ccc1OCC(=O)Nc1ccccc1C | > 10 µM (inactive)
38 | Oc1ccc2ccccc2c1C=Nc1ccccc1-c1nc2ccccc2[nH]1 | > 10 µM (inactive)
39 | COc1cccc(C(=O)Oc2cc(N)n(S(=O)(=O)c3ccc(C)cc3)n2)c1OC | 9.26 µM
40 | CCCCC(=Nc1ccccc1OC)C1=C(O)CC(c2ccccc2)CC1=O (stereo not given) | 4.5 µM
41 | CC(C)(C)C(=O)/C(=C/c1cccc([N+](=O)[O-])c1)n1cncn1 | 3.73 µM
42 | Cc1cc(C)c(NC(=O)/C(=C/c2ccccc2)c2ccccc2)c(C)c1 | > 10 µM (inactive)
43 | CC(=O)Nc1c(O)nc(SCc2ccccc2C#N)[nH]c1=O | > 10 µM (inactive)
44 | Cc1cc(C(=O)CN2C(=O)NC(C)(CC(C)C)C2=O)c(C)n1-c1ccc2c(c1)OCO2 (stereo not given) | > 10 µM (inactive)
45 | COc1ccc(C(=O)On2c(-c3ccc(Br)cc3)nc3ccccc3c2=O)cc1 | 3.02 µM
46 | COc1ccc(-c2cc(N)n(S(=O)(=O)c3c(F)c(F)c(F)c(F)c3F)n2)cc1OC | 6.84 µM
47 | Cc1cc(C)n2cc(CSc3nnc(N)s3)nc2n1 | > 10 µM (inactive)
48 | COc1ccccc1CNC(=O)C(CCSC)NS(=O)(=O)c1ccc2c(c1)oc(=O)n2C (stereo not given) | > 10 µM (inactive)
49 | O=C1NC(=O)N(CCC2=CCCCC2)C(=O)/C1=C\c1cccs1 | 7.01 µM
50 | CCn1c(=O)c2ccccc2n2c(SCC(=O)N3CCCc4ccccc43)nnc12 | > 10 µM (inactive)
51 | O=C(c1cnn2c(C(F)F)cc(C3CC3)nc12)N1CCCC1 | > 10 µM (inactive)
52 | O=C1c2ccccc2NC(c2cnc3ccccc3n2)N1O (stereo not given) | 1.42 µM
53 | Nc1cccc2c1C(=O)N(C(=O)c1ccc(Cl)c(S(=O)(=O)N3CCCCCC3)c1)C2=O | 7.66 µM
54 | CCCn1c(C)cc(C(=O)COc2ncnc3sccc23)c1C | 5.05 µM

Row | SMILES | EC50
55 | CN1C(=O)C(C(=O)Nc2ccccc2F)c2ccccc21 (stereo not given) | 9.71 µM
56 | Cc1nonc1NC(=O)CSc1nc(C2CCCCC2)nc2ccccc12 | > 10 µM (inactive)
57 | Cc1c(NC(=O)C(=O)/C=C(/O)c2ccccc2)c(=O)n(-c2ccccc2)n1C | 4.95 µM
58 | CS(=O)(=O)c1nc(-c2cccs2)cc(C(F)(F)F)n1 | 3.91 µM
59 | CC(C)Cc1nn2c(=O)cc(O)nc2s1 | 8.79 µM
60 | COCCn1c(SCC(=O)Nc2ccc(C)cc2)nc2c(oc3ccccc32)c1=O | > 10 µM (inactive)
61 | CCOC(=O)CS(=O)(=O)c1nc(-c2ccc(F)cc2)cc(C(F)(F)F)n1 | 5.71 µM
62 | CCCCOC(=O)n1c(=O)oc2cc(S(=O)(=O)N3CCCCC3)ccc21 | > 10 µM (inactive)
63 | C=C(CC)C(=O)c1ccc(OCC(=O)O)c(Cl)c1Cl | 7.07 µM
64 | O=C1ON=C(c2ccccc2)/C1=C/c1ccc(-c2ccccc2[N+](=O)[O-])o1 | 3.82 µM
65 | COc1ccccc1N(CN1CCCC1=O)C(=O)c1c(F)cccc1F | > 10 µM (inactive)
66 | COc1ccc(C(=O)C(CN2CCOCC2)c2ccccc2)cc1 (stereo not given) | 7.11 µM
67 | COc1ccc(NC(=O)/C(Cl)=C(/Cl)S(=O)Cc2ccc(C)cc2)cn1 (stereo not given) | > 10 µM (inactive)
68 | CC(=O)Nc1ccc(C(=O)CSc2nnc(-c3ccc(O)cc3)n2CC2CCCO2)cc1 (stereo not given) | > 10 µM (inactive)
69 | CC(C)=C1C(=O)NN(c2ccc(C)c(Cl)c2)C1=O | 9.85 µM
70 | C/C(=N\NC(=O)c1ccccc1O)C1C(=O)c2ccccc2C1=O | < 0.078 µM
71 | O=C1c2ccccc2C(=O)N1OCc1ccccc1 | > 10 µM (inactive)
72 | CCCCC(c1nnnn1CC1CCCO1)N1CCN(c2nc3ccccc3s2)CC1 (stereo not given) | > 10 µM (inactive)
73 | Cc1[nH]n(-c2ccccc2)c(=O)c1N=Nc1nccs1 | 6 µM
74 | Cc1oc2c(c(=O)c1C)C(=O)CC(c1ccccc1)C2 (stereo not given) | 7.82 µM
75 | O=Cc1cc2ccccc2nc1SCc1ccc(Cl)cc1 | 8.27 µM
76 | CCN1C(=O)/C(=C/N(C(C)=O)c2ccccc2)N(c2ccccc2)C1=S | > 10 µM (inactive)
77 | CN1C(=O)/C(=C/c2cccn2-c2ccc3ccccc3c2)C(=O)NC1=S | 5.73 µM
78 | Cc1cc(C)n(-c2ccc(OCC(=O)O)nn2)n1 | > 10 µM (inactive)
79 | O=C(c1c[nH]c(C(=O)C(Cl)(Cl)Cl)c1)c1ccccc1Cl | 8.53 µM
80 | CC(=O)N1CCN(CCN=CC2=C(O)CC(c3cccs3)CC2=O)CC1 (stereo not given) | > 10 µM (inactive)
81 | CC(c1ccco1)N(C(=O)c1ccccc1NS(=O)(=O)c1cc([N+](=O)[O-])ccc1Cl)c1ccccn1 (stereo not given) | 9.17 µM

Row | SMILES | EC50
82 | C=C(C)CN(CC)C(=O)COc1ccc(S(=O)(=O)Nc2ccc(OC)cc2)cc1 | > 10 µM (inactive)
83 | O=C(CCl)c1ccc(Cc2ncc(C(F)(F)F)cc2Cl)s1 | 3.83 µM
84 | CS(=O)(=O)Oc1ccc(Br)cc1/C=C1/N=C(c2ccco2)OC1=O | > 10 µM (inactive)
85 | O=C(O)CCCCCN1C(=O)/C(=C\c2ccncc2)SC1=S | > 10 µM (inactive)
86 | CCn1cc(C(=O)O)c(=O)c2ccc(C)nc21 | 3.62 µM
87 | CCCC(=Nc1ccccc1)C1=C(O)C(C(=O)OC)C(C)(C)CC1=O (stereo not given) | 5.99 µM
88 | CC1=C(C#N)C2C(/C1=N/O)C2(C)C (stereo not given) | > 10 µM (inactive)
89 | Cc1ccccc1Oc1cc(-n2ncc(Cl)c(Cl)c2=O)ncn1 | > 10 µM (inactive)
90 | Cc1ccc2nc(-c3ccc(NC(=O)CSc4ccccc4)cc3)[nH]c2c1 | > 10 µM (inactive)
91 | c1ccc(-c2c(-c3ccccc3)n(Cc3ccco3)c3ncnc(NCCCn4ccnc4)c23)cc1 | 1.98 µM
92 | CCCN1C(=O)/C(=C/c2ccncc2)SC1=S | 6.93 µM
93 | COc1cc(OC)cc(-c2nc3ccccc3c(=O)n2OC(=O)c2ccc(C)c(C)c2)c1 | 8.74 µM
94 | CCOc1ccc(C(=O)C(CN2CCOCC2)c2ccccc2)cc1 (stereo not given) | 7.92 µM
95 | CCCCCCCC(=O)N/N=C(/C)c1c(O)cc(C)oc1=O | > 10 µM (inactive)
96 | Oc1ccc2ccccc2c1C=Nc1ccc(N2CCOCC2)cc1 | > 10 µM (inactive)
97 | Cc1ccc(NC(=O)CN2CCN(CCN=CC3=C(O)CC(c4ccccc4)CC3=O)CC2)cc1 (stereo not given) | 9.58 µM
98 | N#Cc1c(-c2ccccc2)c(-c2ccccc2)nn(CC(=O)NNC(=O)Nc2ccccc2)c1=O | > 10 µM (inactive)
99 | CC(C)c1noc2ncc(C(=O)c3cc(Cl)cc(Cl)c3O)cc12 | > 10 µM (inactive)
100 | CCOC(=O)C(=Cc1ccc(F)cc1)C(=O)OCC | 6.7 µM
101 | C=CS(=O)(=O)c1ccc(Oc2ccc(S(=O)(=O)C=C)cc2)cc1 | 7.12 µM
102 | O=C(Nc1ccc(S(=O)(=O)N2CCc3ccccc3C2)cc1)c1ccccc1 | > 10 µM (inactive)
103 | CCOC(=O)c1nnn(-c2nonc2N)c1CN1CCc2ccccc2C1 | 9.77 µM
104 | CCOC(=O)C1Cc2cc3c(cc2C1=O)CC(C(=O)OCC)C3=O (stereo not given) | 5.89 µM
105 | Cc1ccc(C(=O)NNC(=S)NC(=O)c2ccc(Cl)cc2)cc1 | 6.78 µM
